Data as given in ChEMBL document CHEMBL1158990, “New cytotoxic lupane lactones from Kokoona ochracea” (1991).
In brackets after ≈: the same amount, converted by molar mass.

Columns and labels:
Assay type in all cases: functional
P388 = experiment: Cytotoxicity against mouse P388 cells after 48 hrs; details: P388, 48 h, read-out: ED50 (the source's name)
Summary of the method: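 Cultured murine P-388 leukemia cells were treated with compound for 48 h. The read-out is cell growth inhibition, and ED50 in µg/ml is the concentration producing 50% inhibition.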

[1] = Cytotoxicity against human UISO-BCA1 cells after 72 hrs; details: UISO-BCA1, 72 h, read-out: ED50 (the source's name)
Summary of the method: (§1)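 In vitro growth-inhibition assay with a 72 h compound exposure. ED50 in µg/ml is the concentration that inhibits cell growth by 50%.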

[2] = Cytotoxicity against human UISO-COL2 cells after 72 hrs; details: UISO-COL2, 72 h, read-out: ED50 (the source's name); summary of the method: as §1
[3] = Cytotoxicity against human KB3 cells after 72 hrs; details: KB3, 72 h, read-out: ED50 (the source's name); summary of the method: as §1
[4] = Cytotoxicity against human KBV1 cells after 72 hrs; details: KB-V1, 72 h, read-out: ED50 (the source's name)
HT-1080 = experiment: Cytotoxicity against human HT1080 cells after 72 hrs; details: HT-1080, 72 h, read-out: ED50 (the source's name); summary of the method: as §1
[5] = Cytotoxicity against human UISO-MEL2 cells after 72 hrs; details: UISO-MEL2, 72 h, read-out: ED50 (the source's name); summary of the method: as §1
[6] = Cytotoxicity against human UISO-LUC1 cells after 72 hrs; details: UISO-LUC1, 72 h, read-out: ED50 (the source's name); summary of the method: as §1

| Structure (SMILES) | EC50 (P388) | EC50 [1] | EC50 [2] | EC50 [3] | EC50 [4] | EC50 (HT-1080) | EC50 [5] | EC50 [6] |
| --- | --- | --- | --- | --- | --- | --- | --- | --- |
| C=C1C(=O)O[C@@H]2C[C@]3(C)CC[C@]4(C)[C@@H](CC[C@@H]5[C@@]6(C)CCC(=O)C(C)(C)[C@@H]6C(=O)C[C@]54C)[C@@H]3[C@H]12 [OCHRACEOLIDE C] | 0.53 µg/mL (≈ 1.14 µM) | 4.5 µg/mL (≈ 9.64 µM) | 9.2 µg/mL (≈ 19.7 µM) | 5.5 µg/mL (≈ 11.8 µM) | > 20 µg/mL | 8.6 µg/mL (≈ 18.4 µM) | 8.3 µg/mL (≈ 17.8 µM) | 12 µg/mL (≈ 25.7 µM) |
| C=C1C(=O)O[C@@H]2C[C@]3(C)CC[C@]4(C)[C@H](CC[C@@H]5[C@@]6(C)CCC(=O)C(C)(C)[C@@H]6CC[C@]54C)[C@H]3[C@H]12 [OCHRACEOLIDE A] | 0.26 µg/mL (≈ 0.574 µM) | 10 µg/mL (≈ 22.1 µM) | 6.8 µg/mL (≈ 15 µM) | 2.7 µg/mL (≈ 5.96 µM) | > 20 µg/mL | 9.6 µg/mL (≈ 21.2 µM) | 8.3 µg/mL (≈ 18.3 µM) | 12 µg/mL (≈ 26.5 µM) |
| CC1(C)C(=O)CC[C@]2(C)[C@H]3CC[C@H]4[C@@H]5[C@H]6[C@@H](C[C@]5(C)CC[C@@]4(C)[C@]3(C)CC[C@@H]12)OC(=O)[C@@]61CO1 | 7.8 µg/mL (≈ 16.6 µM) | > 20 µg/mL | > 20 µg/mL | 5.2 µg/mL (≈ 11.1 µM) | > 20 µg/mL | > 20 µg/mL | > 20 µg/mL | > 20 µg/mL |
